Results on 28 molecules are retold here after ChEMBL document CHEMBL4138062, “Pyrazolobenzothiazine-based carbothioamides as new structural leads for the inhibition of monoamine oxidases: design, synthesis, in vitro bioevaluation and molecular docking studies” (Medchemcomm, 2017).

SMILES strings stand for the structures.

In data set [1] the target is T1, Amine oxidase [flavin-containing] A (Homo sapiens, UniProt P21397).
T1 sequence (P21397 whole entry): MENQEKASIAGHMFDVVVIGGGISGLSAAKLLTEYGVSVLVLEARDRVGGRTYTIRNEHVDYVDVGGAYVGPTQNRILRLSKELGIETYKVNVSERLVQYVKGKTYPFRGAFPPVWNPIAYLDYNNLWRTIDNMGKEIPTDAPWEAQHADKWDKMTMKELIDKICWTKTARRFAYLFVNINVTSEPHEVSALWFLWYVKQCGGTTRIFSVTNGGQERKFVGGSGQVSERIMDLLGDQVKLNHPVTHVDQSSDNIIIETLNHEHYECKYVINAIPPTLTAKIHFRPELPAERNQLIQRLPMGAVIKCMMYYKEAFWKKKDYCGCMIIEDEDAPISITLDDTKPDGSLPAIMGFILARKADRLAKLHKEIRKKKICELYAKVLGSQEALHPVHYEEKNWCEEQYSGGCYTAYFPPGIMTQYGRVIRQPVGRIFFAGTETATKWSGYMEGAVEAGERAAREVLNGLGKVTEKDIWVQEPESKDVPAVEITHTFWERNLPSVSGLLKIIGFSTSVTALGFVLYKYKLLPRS
Nature of the data set: Inhibition of human MAOA at 0.1 mM pre-incubated for 10 mins before p-tyramine substrate addition and measured after 10 mins by amplex red reagent-based microplate fluorescence reader analysis. The method, boiled down:
(§1)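 The reaction in 50 mM phosphate buffer (pH 7.4) was preincubated with enzyme and test compound at 37 °C for 10 min. p-Tyramine (3 mM solution) and Amplex Red reagent were then added, and the mix was held at 37 °C for 10 min. Resorufin fluorescence (ex 544, em 590 nm) from H2O2 was read. Percent inhibition was taken at 100 μM final concentration, in triplicate.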

Data set [2] deals with T2, Amine oxidase [flavin-containing] B (Homo sapiens, UniProt P27338).
T2 sequence (P27338 whole entry): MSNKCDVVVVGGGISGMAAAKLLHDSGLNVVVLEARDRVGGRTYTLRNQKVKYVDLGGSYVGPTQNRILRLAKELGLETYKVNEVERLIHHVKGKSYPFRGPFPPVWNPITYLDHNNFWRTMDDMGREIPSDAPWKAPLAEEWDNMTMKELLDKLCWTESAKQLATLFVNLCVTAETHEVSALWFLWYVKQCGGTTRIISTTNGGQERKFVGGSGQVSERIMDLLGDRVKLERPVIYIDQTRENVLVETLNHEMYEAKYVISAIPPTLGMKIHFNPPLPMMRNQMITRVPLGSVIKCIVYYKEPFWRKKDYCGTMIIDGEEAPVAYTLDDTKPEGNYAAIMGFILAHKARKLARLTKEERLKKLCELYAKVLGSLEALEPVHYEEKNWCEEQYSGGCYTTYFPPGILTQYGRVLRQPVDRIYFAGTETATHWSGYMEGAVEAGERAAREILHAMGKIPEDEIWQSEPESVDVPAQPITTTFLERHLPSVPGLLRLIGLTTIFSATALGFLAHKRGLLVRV
Nature of the data set: Inhibition of human MAOB at 0.1 mM pre-incubated for 10 mins before p-tyramine substrate addition and measured after 10 mins by amplex red reagent-based microplate fluorescence reader analysis. The method, boiled down: as §1

Data set [3] concerns the target T1, Amine oxidase [flavin-containing] A. The data set can be described thus: Inhibition of human MAOA pre-incubated for 10 mins before p-tyramine substrate addition and measured after 10 mins by amplex red reagent-based microplate fluorescence reader analysis.
For data set [4], the target named is T2, Amine oxidase [flavin-containing] B.

With `Cc1c2c(nn1-c1ccc(/C=N/NC(=S)Nc3cccc(F)c3)cc1)-c1ccccc1S(=O)(=O)N2C`, the inhibition at 100 µM in data set [1] and in data set [2] was over 50% in each case. Further, the IC50 (in general, the concentration needed to halve the response being measured) in data set [3] amounted to 0.47 µM; in data set [4] it was 1.68 µM.
As for `Cc1ccc(NC(=S)N/N=C/c2ccc(-n3nc4c(c3C)N(C)S(=O)(=O)c3ccccc3-4)cc2)c(C)c1`, the inhibition at 100 µM in data set [1] and in data set [2] was over 50% each time. In addition, the values for the IC50 in data set [3] and in data set [4] were 1.13 µM and 0.11 µM, respectively.
As for `CCc1ccc(NC(=S)N/N=C/c2ccc(-n3nc4c(c3-c3ccccc3)N(C)S(=O)(=O)c3ccccc3-4)cc2)cc1`, the inhibition at 100 µM in data set [1] and in data set [2] was over 50% each time. Also, the IC50 in data set [3] was 8.18 µM; in data set [4], 0.02 µM.
With `Cc1cccc(C)c1NC(=S)N/N=C/c1ccc(-n2nc3c(c2-c2ccccc2)N(C)S(=O)(=O)c2ccccc2-3)cc1`, the inhibition at 100 µM in data set [1] and in data set [2] was over 50% in each case. The values for the IC50 in data set [3] and in data set [4] were 65.7 µM and 0.77 µM, respectively.
Consider `CN1c2c(nn(-c3ccc(/C=N/NC(=S)Nc4cccc(Cl)c4)cc3)c2-c2ccccc2)-c2ccccc2S1(=O)=O`, for which the inhibition at 100 µM in data set [1] and in data set [2] was over 50% throughout. The IC50 is 7.73 µM in data set [3] and 20.9 µM in data set [4].
Consider `CN1c2c(nn(-c3ccc(/C=N/NC(=S)Nc4ccccc4Cl)cc3)c2-c2ccccc2)-c2ccccc2S1(=O)=O`, for which the inhibition at 100 µM in data set [1] and in data set [2] was over 50% each time. The IC50 in data set [3] was determined as 33.8 µM; in data set [4], 0.68 µM.
Turning to `CN1c2c(nn(-c3ccc(/C=N/NC(=S)Nc4cccc(F)c4)cc3)c2-c2ccccc2)-c2ccccc2S1(=O)=O`, the inhibition at 100 µM in data set [1] and in data set [2] was over 50% throughout. Besides, the IC50 came out at 9.02 µM in data set [3] and 1.76 µM in data set [4].
Regarding `CN1c2c(nn(-c3ccc(/C=N/NC(=S)NCN4CCOCC4)cc3)c2-c2ccccc2)-c2ccccc2S1(=O)=O`, the inhibition at 100 µM in data set [1] and in data set [2] was over 50% each time. For the same molecule, the IC50 in data set [3] stood at 3.07 µM; in data set [4] it was 2.99 µM.
For `Cc1c2c(nn1-c1ccc(/C=N/NC(N)=S)cc1)-c1ccccc1S(=O)(=O)N2C`, the inhibition – broadly, the change of the read-out against control, counted positive when it falls – at 100 µM was over 50% in data set [1] and 36% in data set [2]. Also, the IC50 in data set [3] stood at 31.2 µM.
For `CCc1ccc(NC(=S)N/N=C/c2ccc(-n3nc4c(c3C)N(C)S(=O)(=O)c3ccccc3-4)cc2)cc1`, the inhibition at 100 µM in data set [1] and in data set [2] was over 50% in each case. For the same molecule, the IC50 in data set [3] was 1.77 µM; in data set [4], 2.91 µM.
Turning to `Cc1c2c(nn1-c1ccc(/C=N/NC(=S)Nc3ccccc3F)cc1)-c1ccccc1S(=O)(=O)N2C`, the inhibition at 100 µM in data set [1] and in data set [2] was over 50% in each case. For the same molecule, the IC50 was found to be 1.42 µM in data set [3] and 3.83 µM in data set [4].
In the case of `Cc1c2c(nn1-c1ccc(/C=N/NC(=S)NCc3ccccc3)cc1)-c1ccccc1S(=O)(=O)N2C`, the inhibition at 100 µM in data set [1] and in data set [2] was over 50% throughout. The IC50 came to 76.2 µM in data set [3] and 4.72 µM in data set [4].
`Cc1c2c(nn1-c1ccc(/C=N/NC(=S)Nc3cccc(Cl)c3)cc1)-c1ccccc1S(=O)(=O)N2C`: the inhibition at 100 µM in data set [1] and in data set [2] was over 50% throughout. For the same molecule, the figures for the IC50 in data set [3] and in data set [4] were 1.11 µM and 2.89 µM, respectively.
On to `CN1c2c(nn(-c3ccc(/C=N/NC(=S)NCc4ccccc4)cc3)c2-c2ccccc2)-c2ccccc2S1(=O)=O`, for which the inhibition at 100 µM in data set [1] and in data set [2] was over 50% in each case. Moreover, the half-inhibitory concentration (IC50) is 10.6 µM in data set [3] and 0.64 µM in data set [4].
In the case of `CN1c2c(nn(-c3ccc(/C=N/NC(=S)Nc4ccc(F)cc4)cc3)c2-c2ccccc2)-c2ccccc2S1(=O)=O`, the inhibition at 100 µM in data set [1] and in data set [2] was over 50% throughout. Also, the figures for the IC50 in data set [3] and in data set [4] were 2.33 µM and 6.99 µM, respectively.
In the case of `Cc1ccccc1NC(=S)N/N=C/c1ccc(-n2nc3c(c2C)N(C)S(=O)(=O)c2ccccc2-3)cc1`, the inhibition at 100 µM in data set [1] and in data set [2] was over 50% throughout. Besides, the IC50 in data set [3] came out at 0.01 µM; in data set [4] it was 3.13 µM.
Consider `Cc1c2c(nn1-c1ccc(/C=N/NC(=S)Nc3ccc(Cl)cc3)cc1)-c1ccccc1S(=O)(=O)N2C`, for which the inhibition at 100 µM in data set [1] and in data set [2] was over 50% each time. Further, the IC50 in data set [3] turned out to be 3.49 µM; in data set [4] it was 0.43 µM.
For `Cc1c2c(nn1-c1ccc(/C=N/NC(=S)NCN3CCOCC3)cc1)-c1ccccc1S(=O)(=O)N2C`, the inhibition at 100 µM in data set [1] and in data set [2] was over 50% throughout. For the same molecule, the IC50 in data set [3] amounted to 64.8 µM; in data set [4], 4.34 µM.
Turning to `Cc1ccc(NC(=S)N/N=C/c2ccc(-n3nc4c(c3-c3ccccc3)N(C)S(=O)(=O)c3ccccc3-4)cc2)c(C)c1`, the inhibition at 100 µM in data set [1] and in data set [2] was over 50% each time. The IC50 in data set [3] worked out at 9.15 µM; in data set [4] it was 0.75 µM.
With `Cc1c2c(nn1-c1ccc(/C=N/NC(=S)Nc3ccc(F)cc3)cc1)-c1ccccc1S(=O)(=O)N2C`, the inhibition at 100 µM in data set [1] is over 50%; in data set [2] it was 41%. Also, in data set [3], the IC50 stood at 30.2 µM.
As for `Cc1c2c(nn1-c1ccc(/C=N/NC(=S)Nc3ccccc3Cl)cc1)-c1ccccc1S(=O)(=O)N2C`, the inhibition at 100 µM in data set [1] and in data set [2] was over 50% throughout. Moreover, the results for the IC50 in data set [3] and in data set [4] were 4.06 µM and 6.21 µM, respectively.
For the molecule `Cc1c2c(nn1-c1ccc(/C=N/NC(=S)Nc3ccccc3)cc1)-c1ccccc1S(=O)(=O)N2C`, the inhibition at 100 µM in data set [1] and in data set [2] was over 50% in each case. Further, the half-inhibitory concentration (IC50) in data set [3] worked out at 3.69 µM; in data set [4], 4.15 µM.
In the case of `CN1c2c(nn(-c3ccc(/C=N/NC(=S)Nc4ccc(Cl)cc4)cc3)c2-c2ccccc2)-c2ccccc2S1(=O)=O`, the inhibition at 100 µM in data set [1] and in data set [2] was over 50% in each case. The IC50 was 2.06 µM in data set [3] and 3.27 µM in data set [4].
As to `CN1c2c(nn(-c3ccc(/C=N/NC(=S)Nc4ccccc4)cc3)c2-c2ccccc2)-c2ccccc2S1(=O)=O`, the inhibition at 100 µM in data set [1] and in data set [2] was over 50% each time. Further, the figures for the IC50 in data set [3] and in data set [4] were 27.2 µM and 2.49 µM, respectively.
As to `Cc1cccc(C)c1NC(=S)N/N=C/c1ccc(-n2nc3c(c2C)N(C)S(=O)(=O)c2ccccc2-3)cc1`, the “inhibition (INH)” value in data set [1] (100 µM) and in data set [2] (100 µM) was over 50% each time.
Take `Cc1ccc(NC(=S)N/N=C/c2ccc(-n3nc4c(c3C)N(C)S(=O)(=O)c3ccccc3-4)cc2)cc1`: the inhibition at 100 µM in data set [1] and in data set [2] was over 50% throughout. The IC50 in data set [3] came to 0.003 µM; in data set [4], 29.5 µM.
With `CN1c2c(nn(-c3ccc(/C=N/NC(=S)Nc4ccccc4F)cc3)c2-c2ccccc2)-c2ccccc2S1(=O)=O`, the inhibition at 100 µM in data set [1] is over 50%; in data set [2], 19%. Also, the IC50 in data set [3] stood at 0.54 µM.
For the molecule `CN1c2c(nn(-c3ccc(/C=N/NC(N)=S)cc3)c2-c2ccccc2)-c2ccccc2S1(=O)=O`, the inhibition at 100 µM in data set [1] and in data set [2] was over 50% in each case. The IC50 in data set [3] turned out to be 0.97 µM; in data set [4] it was 2.39 µM.
